# Experimental data published in ChEMBL document CHEMBL1629649, “Multiple regulatory pathways associated with high-level ciprofloxacin and multidrug resistance in Salmonella enterica serovar enteritidis: involvement of RamA and other global regulators” (2009).
# What was measured:
# Assay type in all cases: functional, Salmonella enterica subsp. enterica serovar Enteritidis
# Salmonella enteritidis [1] = test: Antimicrobial activity against Salmonella enterica serovar enteritidis isolate NCTC 13349 by Etest
# Salmonella enteritidis [2] = test: Antimicrobial activity against marA::aph-deficient ciprofloxacin-resistant Salmonella enterica serovar enteritidis isolate 104-cip harboring gyrA D87Y,S83F mutant gene by Etest
# How it was run: (§1)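 Deletions (acrB, marA, soxS or ramA) were moved from SL1344 mutants into the isolates by P22 phage transduction. Transductants were selected on LB agar with 50 µg/ml kanamycin, and insertion of the kanamycin resistance gene was confirmed by PCR. MICs were then determined by Etest.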
# Salmonella enteritidis [3] = test: Antimicrobial activity against Salmonella enterica serovar enteritidis isolate 4931 harboring gyrA D87Y mutant gene by Etest
# Salmonella enteritidis [4] = test: Antimicrobial activity against ciprofloxacin-resistant Salmonella enterica serovar enteritidis isolate 5408-cip harboring gyrA gene, gyrB E466D, parE V461G mutant gene by Etest
# How it was run: (§2)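 Wild-type alleles of the target genes were carried on plasmids and introduced into the ciprofloxacin-selected mutants by electrotransformation. Transformants were selected on LB agar with 50 µg/ml kanamycin at 37°C overnight. Quinolone MICs of the transformants were read by Etest strips alongside those of the parent and mutant strains.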
# Salmonella enteritidis [5] = test: Antimicrobial activity against acrB::aph-deficient Salmonella enterica serovar enteritidis isolate CUH60 harboring gyrA D87Y mutant gene by Etest; how it was run: as §1
# Salmonella enteritidis [6] = test: Antimicrobial activity against Salmonella enterica serovar enteritidis isolate 58 harboring gyrA D87Y mutant gene by Etest
# Salmonella enteritidis [7] = test: Antimicrobial activity against acrB::aph-deficient ciprofloxacin-resistant Salmonella enterica serovar enteritidis isolate 5408-cip harboring gyrA D87Y, gyrB E466D, parE V461G mutant gene by Etest; how it was run: as §1
# Salmonella enteritidis [8] = test: Antimicrobial activity against Salmonella enterica serovar enteritidis isolate 5408 harboring gyrA gene by Etest
# Salmonella enteritidis [9] = test: Antimicrobial activity against ciprofloxacin-resistant Salmonella enterica serovar enteritidis isolate 5408-cip harboring gyrA D87Y, gyrB E466D, parE V461G mutant gene by Etest
# Salmonella enteritidis [10] = test: Antimicrobial activity against Salmonella enterica serovar enteritidis isolate 5408 harboring gyrA D87Y mutant gene by Etest
# Salmonella enteritidis [11] = test: Antimicrobial activity against Salmonella enterica serovar enteritidis isolate CUH52 by Etest
# Salmonella enteritidis [12] = test: Antimicrobial activity against acrB::aph-deficient Salmonella enterica serovar enteritidis isolate 5408 harboring gyrA D87Y mutant gene by Etest; how it was run: as §1
# Salmonella enteritidis [13] = test: Antimicrobial activity against ciprofloxacin-resistant Salmonella enterica serovar enteritidis isolate 5408-cip harboring gyrB gene gyrA D87Y, parE V461G mutant gene by Etest; how it was run: as §2
# Salmonella enteritidis [14] = test: Antimicrobial activity against Salmonella enterica serovar enteritidis isolate 104-cip harboring gyrA D87Y,S83F mutant gene by Etest
# Salmonella enteritidis [15] = test: Antimicrobial activity against acrB::aph-deficient Salmonella enterica serovar enteritidis isolate 4931 harboring gyrA D87Y mutant gene by Etest; how it was run: as §1
# Salmonella enteritidis [16] = test: Antimicrobial activity against acrB::aph-deficient Salmonella enterica serovar enteritidis isolate 104 harboring gyrA D87Y mutant gene by Etest; how it was run: as §1
# Salmonella enteritidis [17] = test: Antimicrobial activity against ciprofloxacin-resistant Salmonella enterica serovar enteritidis isolate 5408-cip harboring parE gene gyrA D87Y, gyrB E466D mutant gene by Etest; how it was run: as §2
# Salmonella enteritidis [18] = test: Antimicrobial activity against ciprofloxacin-resistant Salmonella enterica serovar enteritidis isolate 104-cip harboring gyrA gene by Etest; how it was run: as §2
# Salmonella enteritidis [19] = test: Antimicrobial activity against acrB::aph-deficient ciprofloxacin-resistant Salmonella enterica serovar enteritidis isolate 104-cip harboring gyrA D87Y,S83F mutant gene by Etest; how it was run: as §1
# Salmonella enteritidis [20] = test: Antimicrobial activity against Salmonella enterica serovar enteritidis isolate 104 harboring gyrA D87Y mutant gene by Etest
# Salmonella enteritidis [21] = test: Antimicrobial activity against soxS::aph-deficient ciprofloxacin-resistant Salmonella enterica serovar enteritidis isolate 104-cip harboring gyrA D87Y,S83F mutant gene by Etest; how it was run: as §1
# Salmonella enteritidis [22] = test: Antimicrobial activity against Salmonella enterica serovar enteritidis isolate 54 harboring gyrA D87Y mutant gene by Etest
# Salmonella enteritidis [23] = test: Antimicrobial activity against ramA::aph-deficient ciprofloxacin-resistant Salmonella enterica serovar enteritidis isolate 5408-cip harboring gyrA D87Y, gyrB E466D, parE V461G mutant gene by Etest; how it was run: as §1
# Salmonella enteritidis [24] = test: Antimicrobial activity against acrB::aph-deficient Salmonella enterica serovar enteritidis isolate 51 harboring gyrA D87Y mutant gene by Etest; how it was run: as §1
# Salmonella enteritidis [25] = test: Antimicrobial activity against Salmonella enterica serovar enteritidis isolate CUH60 harboring gyrA D87Y mutant gene by Etest
# Salmonella enteritidis [26] = test: Antimicrobial activity against Salmonella enterica serovar enteritidis isolate 104 harboring gyrA gene by Etest
# Salmonella enteritidis [27] = test: Antimicrobial activity against Salmonella enterica serovar enteritidis isolate 51 harboring gyrA D87Y mutant gene by Etest
# Salmonella enteritidis [28] = test: Antimicrobial activity against Salmonella enterica serovar enteritidis isolate CUH48 by Etest
smiles,measurement,setting,value
CCn1cc(C(=O)O)c(=O)c2ccc(C)nc21 [NALIDIXIC ACID],MIC,Salmonella enteritidis [1],8 µg/mL
same,MIC,Salmonella enteritidis [2],> 256 µg/mL
same,MIC,Salmonella enteritidis [3],> 256 µg/mL
same,MIC,Salmonella enteritidis [4],> 256 µg/mL
same,MIC,Salmonella enteritidis [5],24 µg/mL
same,MIC,Salmonella enteritidis [6],> 256 µg/mL
same,MIC,Salmonella enteritidis [7],> 256 µg/mL
same,MIC,Salmonella enteritidis [8],4 µg/mL
same,MIC,Salmonella enteritidis [9],> 256 µg/mL
same,MIC,Salmonella enteritidis [10],> 256 µg/mL
same,MIC,Salmonella enteritidis [11],3 µg/mL
same,MIC,Salmonella enteritidis [12],32 µg/mL
same,MIC,Salmonella enteritidis [13],> 256 µg/mL
same,MIC,Salmonella enteritidis [14],> 256 µg/mL
same,MIC,Salmonella enteritidis [15],32 µg/mL
same,MIC,Salmonella enteritidis [16],32 µg/mL
same,MIC,Salmonella enteritidis [17],> 256 µg/mL
same,MIC,Salmonella enteritidis [18],8 µg/mL
same,MIC,Salmonella enteritidis [19],> 256 µg/mL
same,MIC,Salmonella enteritidis [20],> 256 µg/mL
same,MIC,Salmonella enteritidis [21],> 256 µg/mL
same,MIC,Salmonella enteritidis [22],> 256 µg/mL
same,MIC,Salmonella enteritidis [23],> 256 µg/mL
same,MIC,Salmonella enteritidis [24],32 µg/mL
same,MIC,Salmonella enteritidis [25],> 256 µg/mL
same,MIC,Salmonella enteritidis [26],4 µg/mL
same,MIC,Salmonella enteritidis [27],> 256 µg/mL
same,MIC,Salmonella enteritidis [28],6 µg/mL
